According to ChEMBL document CHEMBL1151829, “Molluscicidal Phloroglucinols from the Fern Elaphoglossum piloselloides” (2009):

Assays:
Assay type in all cases: functional
Oncomelania hupensis = experiment: Molluscicidal activity against Oncomelania hupensis; conditions: read-out: LD50 (the source's name)
Biomphalaria pfeifferi = experiment: Molluscicidal activity against Biomphalaria pfeifferi; conditions: read-out: LD50 (the source's name)
Biomphalaria alexandrina = experiment: Molluscicidal activity against Biomphalaria alexandrina; conditions: read-out: LD50 (the source's name)
Biomphalaria peregrina [1] = experiment: Molluscicidal activity against Biomphalaria peregrina assessed as mortality at 5 ppm after 24 hrs
Method in brief: (§1)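 WHO protocol on adult snails, seven per beaker, each concentration in triplicate. Test solutions in water with MeOH ≤5% v/v; same-volume solvent controls. After 24 h exposure, snails were rinsed in dechlorinated tap water and kept 24 h to recover in dechlorinated tap water with lettuce leaves. Percent mortality was then recorded at the stated ppm.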

Biomphalaria peregrina [2] = experiment: Molluscicidal activity against Biomphalaria peregrina assessed as mortality at 1 ppm after 24 hrs; method in brief: as §1
Biomphalaria peregrina [3] = experiment: Molluscicidal activity against Biomphalaria peregrina after 24 hrs; conditions: for LC50: Biomphalaria peregrina, 24 h, read-out: LD50 (the source's name)
Method in brief: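 Adult snails (seven per concentration, triplicate) exposed 24 h to test solutions in water with MeOH ≤5% v/v, per the WHO protocol. Snails were then washed and held 24 h in dechlorinated tap water with lettuce leaves before mortality was scored. Solvent-only negative control; 10 ppm CuSO₄ positive control.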

Biomphalaria peregrina [4] = experiment: Molluscicidal activity against Biomphalaria peregrina assessed as mortality at 0.5 ppm after 24 hrs; method in brief: as §1
Biomphalaria peregrina [5] = experiment: Molluscicidal activity against Biomphalaria peregrina assessed as mortality at 10 ppm after 24 hrs; method in brief: as §1
Biomphalaria peregrina [6] = experiment: Molluscicidal activity against Biomphalaria peregrina assessed as mortality at 20 ppm after 24 hrs; method in brief: as §1
Biomphalaria peregrina [7] = experiment: Molluscicidal activity against Biomphalaria peregrina assessed as mortality at 40 ppm after 24 hrs; method in brief: as §1

Row | Structure (SMILES) | LC50 (Oncomelania hupensis) | LC50 (Biomphalaria pfeifferi) | LC50 (Biomphalaria alexandrina) | Activity (Biomphalaria peregrina [1]) | Activity (Biomphalaria peregrina [2]) | LD90 (Biomphalaria peregrina [3]) | LC50 (Biomphalaria peregrina [3]) | Activity (Biomphalaria peregrina [4]) | Activity (Biomphalaria peregrina [5]) | Activity (Biomphalaria peregrina [6]) | Activity (Biomphalaria peregrina [7]) | LD100 (Biomphalaria peregrina [3])
1 | O=C(Nc1ccc([N+](=O)[O-])cc1Cl)c1cc(Cl)ccc1O [NICLOSAMIDE] | ≤ 0.5 µg/mL | ≤ 0.5 µg/mL | ≤ 0.5 µg/mL | – | – | – | – | – | – | – | – | –
2 | CCCC(=O)C1=C(O)C(C)(CC=C(C)C)C(O)=C(Cc2c(OC)cc(O)c(C(=O)CCC)c2O)C1=O (stereo unspecified) | – | – | – | 95% | 10% | 9 µM | 5.8 µM | 0% | – | – | – | –
3 | CC/C=C(\OC(C)=O)C1=C(OC(C)=O)C(C)(CC=C(C)C)C(OC(C)=O)=C(Cc2c(OC)cc(OC(C)=O)c(C(=O)CCC)c2OC(C)=O)C1=O (stereo unspecified) | – | – | – | 5% | 0% | 20.7 µM | 14.9 µM | – | 43% | – | – | –
4 | CC/C=C(\OC(C)=O)C1=C(OC(C)=O)C(C)(CC=C(C)C)C(OC(C)=O)=C(Cc2c(OC)cc(OC(C)=O)c(C(=O)CCCCC)c2OC(C)=O)C1=O (stereo unspecified) | – | – | – | 0% | 0% | 58.4 µM | 40.6 µM | – | 0% | 24% | 81% | –
5 | CCCCCC(=O)c1c(O)cc(OC)c(CC2=C(O)C(C)(CC=C(C)C)C(O)=C(C(=O)CCC)C2=O)c1O (stereo unspecified) | – | – | – | 100% | 57% | 2.6 µM | 1.8 µM | 10% | – | – | – | <=5 ppm
